{"source": "paper PMC2906681", "about": "(Biochemical pharmacology, 2010)", "key": {"[1]": {"tested_on": "Shp1", "details": "cited from earlier work"}, "[2]": {"tested_on": "most of other PTPs", "details": "cited from earlier work"}, "[3]": {"tested_on": "cells", "assay": "Confocal laser scanning microscopy of compound uptake", "assay_type": "in vitro ADME", "details": "25 µM, 3 h", "how_it_was_run": "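TF-1/Shp2E76K cells grown in glass-bottom dishes were exposed to test compound at 25 µM for 3 h, then Hoechst 33342 (5 µg/ml) was added. Internal confocal sections were imaged with a 63X/1.40NA oil objective (2,520×), using 458 nm argon and 405 nm diode excitation with tunable emission filters. Compound fluorescence was viewed green.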"}, "[4]": {"tested_on": "TF-1/Shp2^E76K cells", "assay": "Fluorescence uptake assay", "assay_type": "in vitro ADME", "details": "5 h incubation, ex/em 485/535 nm", "how_it_was_run": "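TF-1/Shp2E76K cells (6 × 10^5 in 1 ml RPMI1640/10% FBS) were incubated 5 h at 37 °C/5% CO2 with test compound or DMSO. Fluorescence (485/535 nm) was read in the whole suspension, then in cell-free medium (supernatant plus washes) and in twice-washed pellets. Fraction totals were expressed relative to the 100 µM suspension, set as 100%. Two duplicate experiments (n = 4).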"}, "[5]": {"biological_target": "T1, Shp2 (Homo sapiens, UniProt Q06124)", "T1 sequence (Q06124 1-593)": "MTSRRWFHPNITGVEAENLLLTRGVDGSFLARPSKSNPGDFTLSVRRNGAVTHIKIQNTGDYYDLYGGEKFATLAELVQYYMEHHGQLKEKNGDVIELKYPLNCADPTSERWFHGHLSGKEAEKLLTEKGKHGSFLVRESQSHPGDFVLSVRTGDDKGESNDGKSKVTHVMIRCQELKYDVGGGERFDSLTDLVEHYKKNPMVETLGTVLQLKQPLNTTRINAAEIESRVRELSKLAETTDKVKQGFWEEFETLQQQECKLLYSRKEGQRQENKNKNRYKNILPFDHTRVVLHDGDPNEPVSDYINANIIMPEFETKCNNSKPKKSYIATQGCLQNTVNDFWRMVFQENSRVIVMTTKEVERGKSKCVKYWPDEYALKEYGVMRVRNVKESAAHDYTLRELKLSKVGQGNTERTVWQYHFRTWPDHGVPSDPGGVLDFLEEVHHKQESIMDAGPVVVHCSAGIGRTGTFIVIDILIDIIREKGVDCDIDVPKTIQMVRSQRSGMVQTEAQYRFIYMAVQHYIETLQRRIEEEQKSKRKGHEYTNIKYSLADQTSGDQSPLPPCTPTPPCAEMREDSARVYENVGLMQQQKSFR", "assay": "EGF-stimulated Shp2 PTP activity in immune complexes from MDA-MB-468 cells", "assay_type": "cell-based", "details": "100 µM pre-treatment overnight, EGF 50 ng/ml 10 min", "how_it_was_run": "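Sub-confluent MDA-MB-468 cells were serum-starved 18 h in DMEM/0.1% BSA, pretreated overnight with test compound (20 or 100 µM), then EGF-stimulated (50 ng/ml, 10 min). Lysate (0.2 mg, Hepes pH 7.4 PTP lysis buffer) was immunoprecipitated with anti-Shp2/protein G for 2 h at 4 °C and washed. Complexes were reacted with 50 µM DiFMUP for 20 min at room temperature, and DiFMU fluorescence was read. Pellets were immunoblotted for Shp2. Two experiments, duplicates.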"}, "[6]": {"biological_target": "T1, Shp2", "assay": "Cell-based Shp2 inhibition assays"}, "[7]": {"tested_on": "TF-1/Shp2^E76K cells", "assay": "Cell growth assay", "assay_type": "cell-based", "details": "GM-CSF-free medium, 4 days", "how_it_was_run": "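TF-1/Shp2E76K cells were plated at 1,000 cells/well in triplicate in RPMI1640/10% FBS without GM-CSF, with test compound. The compound volume was ≤0.1% of the total. Cells were incubated 4 days at 37 °C/5% CO2, then relative viable cell number was read with CellTiterGlo. Data came from two triplicate experiments.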"}, "[8]": {"biological_target": "T2, Shp2^E76K (Homo sapiens, UniProt Q06124, E76K)", "T2 sequence (Q06124 1-593 E76K)": "T1 sequence (Q06124 1-593) with E76K", "assay": "Shp2^E76K PTP activity in immune complexes from TF-1/Shp2^E76K cells", "assay_type": "cell-based", "details": "GM-CSF-free medium", "how_it_was_run": "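TF-1/Shp2E76K cells were treated in GM-CSF-free RPMI1640/10% FBS with test compound at various concentrations. Flag-Shp2E76K was immunoprecipitated with anti-Flag M2/protein G (0.2 mg lysate, 2 h, 4 °C) and washed. Complexes were incubated with 50 µM DiFMUP for 20 min at room temperature, and fluorescence was measured. Part of each immunoprecipitate was blotted for Shp2. Two experiments.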"}, "[9]": {"biological_target": "T3, His-tagged Shp2 (amino acids 1–525) (Homo sapiens, UniProt Q06124)", "T3 sequence (Q06124 1-525)": "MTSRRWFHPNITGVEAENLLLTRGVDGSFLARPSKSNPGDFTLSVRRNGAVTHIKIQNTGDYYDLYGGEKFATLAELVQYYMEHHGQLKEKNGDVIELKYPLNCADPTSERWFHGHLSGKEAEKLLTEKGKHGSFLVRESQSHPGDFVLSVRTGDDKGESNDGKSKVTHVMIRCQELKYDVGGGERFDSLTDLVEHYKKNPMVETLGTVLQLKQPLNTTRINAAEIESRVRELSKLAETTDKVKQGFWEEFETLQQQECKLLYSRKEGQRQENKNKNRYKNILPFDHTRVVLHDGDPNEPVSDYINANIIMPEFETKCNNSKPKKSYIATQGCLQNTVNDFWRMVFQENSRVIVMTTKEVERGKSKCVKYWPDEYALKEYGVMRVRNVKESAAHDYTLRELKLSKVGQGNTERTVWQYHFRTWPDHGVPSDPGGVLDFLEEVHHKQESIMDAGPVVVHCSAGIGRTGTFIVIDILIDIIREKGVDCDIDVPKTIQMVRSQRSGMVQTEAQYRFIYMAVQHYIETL", "assay": "Surface plasmon resonance", "details": "SPR, 1:1 binding model"}, "[10]": {"biological_target": "T4, non-fusion Shp2 PTP protein (Homo sapiens, UniProt Q06124)", "T4 sequence (Q06124 247-517 limits assumed)": "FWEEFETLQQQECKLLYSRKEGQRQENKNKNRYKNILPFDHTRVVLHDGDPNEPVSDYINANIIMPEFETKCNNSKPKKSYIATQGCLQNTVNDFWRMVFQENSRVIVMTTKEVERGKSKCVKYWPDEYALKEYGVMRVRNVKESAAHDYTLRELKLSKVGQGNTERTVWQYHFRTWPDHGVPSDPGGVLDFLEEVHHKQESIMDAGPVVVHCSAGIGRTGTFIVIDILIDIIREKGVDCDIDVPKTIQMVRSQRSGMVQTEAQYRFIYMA", "assay": "Enzyme kinetics analysis of Shp2 PTP inhibition", "assay_type": "biochemical", "details": "Lineweaver-Burk, AIC comparison"}, "[11]": {"tested_on": "HT-29 cells", "assay": "Cell growth assay", "assay_type": "cell-based", "details": "IFN-γ 100 U/ml alone, 4 days", "how_it_was_run": "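HT-29 cells at 1,000 cells/well, in triplicate, in RPMI1640/10% FBS with IFN-γ (100 U/ml) and/or test compound or vehicle. Compound volume kept ≤0.1% of total. Incubated 4 days at 37 °C/5% CO2. Relative viable cell number was read by CellTiterGlo luminescence. Synergism of the two agents was calculated with the Bliss definition.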"}, "[12]": {"tested_on": "ISRE-luciferase reporter", "assay": "ISRE luciferase reporter assay in HT-29 cells", "assay_type": "cell-based", "details": "IFN-γ 50 U/ml alone, 6 h", "how_it_was_run": "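HT-29 cells (5 × 10^5 per well) were co-transfected by lipofection with 1.6 µg pISRE-Luc and 0.4 µg β-gal plasmids. They were then stimulated with 50 U/ml IFN-γ for 6 h or left unstimulated. Luciferase was normalized to β-galactosidase activity; two duplicate experiments (n = 4).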"}}, "note": "Numbering of substitutions follows the chain as printed.", "data": [{"compound": "O=C(O)c1cc(O)c(=O)c2c(O)c(O)ccc2c1", "note": "[DCA, 7-deshydroxypyrogallin-4-carboxylic acid]", "values": [{"measurement": "Shp1 inhibition compared with Shp2", "setting": "[1]", "value": "same potency"}]}, {"compound": "O=C1C(=NNc2ccc(S(=O)(=O)O)cc2)C(c2ccc([N+](=O)[O-])cc2)=NN1c1ccccc1", "note": "[PHPS1, phenylhydrazonopyrazolone sulfonate 1]", "values": [{"measurement": "selectivity against Shp1", "setting": "[1]", "value": 14, "unit": "fold"}, {"measurement": "selectivity against most of other PTPs", "setting": "[2]", "value": "> 10"}]}, {"compound": "O=C1Nc2ccc(S(=O)(=O)NCc3ccc(F)cc3)cc2/C1=N/Nc1cccc(C(=O)O)c1", "note": "[SPI-112, (Z)-3-(2-(5-(N-(4-fluorobenzyl)sulfamoyl)-2-oxoindolin-3-ylidene)hydrazinyl)benzoic acid]", "values": [{"measurement": "green fluorescence in confocal images of internal sections of cells", "setting": "[3]", "value": "did not have green fluorescence"}, {"measurement": "fluorescent signal associated with the cell pellets", "setting": "[4]", "value": "only trace amount"}, {"measurement": "effect on EGF-stimulated Shp2 PTP activity", "setting": "[5]", "value": "did not affect"}, {"measurement": "activity in cell-based Shp2 inhibition assays", "setting": "[6]", "value": "no detectable activity"}, {"measurement": "effect on viable cells", "setting": "[7]", "value": "did not affect"}, {"measurement": "Shp2^E76K PTP activity in treated cells", "setting": "[8]", "value": "no decrease"}, {"measurement": "association rate Ka", "setting": "[9]", "value": 22400, "unit": "M⁻¹ s⁻¹"}, {"measurement": "best fitted inhibition model", "setting": "[10]", "value": "competitive inhibition model"}]}, {"compound": "IFN-γ: interferon-γ, cytokine used to stimulate STAT1 signaling in HT-29 cells", "values": [{"measurement": "fraction of inhibition", "setting": "[11]", "value": 0.18}, {"measurement": "activation of ISRE luciferase activity", "setting": "[12]", "value": 26, "unit": "%"}]}]}
